Test results published in ChEMBL document CHEMBL2390920, “8-Benzamidochromen-4-one-2-carboxylic acids: potent and selective agonists for the orphan G protein-coupled receptor GPR35” (J Med Chem, 2013).
One block for each compound: values may come before it.

Key:
[1] = molecular target: T1, G-protein coupled receptor 55 (Homo sapiens, UniProt Q9Y2T6); assay: Agonist activity at human GPR55 expressed in CHO cells assessed as induction of beta-arrestin recruitment at 10 uM after 90 mins by beta-galactosidase reporter gene assay relative to lysophosphotidylinositol; assay type: functional, cell-based
T1 sequence (Q9Y2T6 whole entry): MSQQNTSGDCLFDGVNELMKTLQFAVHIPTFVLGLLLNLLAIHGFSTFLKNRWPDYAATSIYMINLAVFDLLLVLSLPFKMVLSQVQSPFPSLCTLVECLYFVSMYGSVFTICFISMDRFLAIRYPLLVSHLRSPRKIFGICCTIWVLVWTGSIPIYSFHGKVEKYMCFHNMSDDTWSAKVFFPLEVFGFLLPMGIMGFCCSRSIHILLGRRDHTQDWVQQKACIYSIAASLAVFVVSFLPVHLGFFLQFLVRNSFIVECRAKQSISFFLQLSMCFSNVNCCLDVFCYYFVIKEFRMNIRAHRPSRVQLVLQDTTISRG
Method in brief: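 Human GPR55 PathHunter CHO cells, 20000 cells/well seeded the day before, received test compound at 10 µM (final DMSO ≤1%) for 90 min. Detection reagent was then added and luminescence read after 60 min. Signal was normalized to that of 1 µM LPI.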

[2] = molecular target: G protein-coupled receptor GPR35 (Rattus norvegicus, UniProt Q33BM1); assay: Agonist activity at rat GPR35 expressed in CHO cells assessed as induction of beta-arrestin recruitment after 90 mins by beta-galactosidase reporter gene assay; assay type: cell-based
Chain of G protein-coupled receptor GPR35 (Q33BM1 whole entry): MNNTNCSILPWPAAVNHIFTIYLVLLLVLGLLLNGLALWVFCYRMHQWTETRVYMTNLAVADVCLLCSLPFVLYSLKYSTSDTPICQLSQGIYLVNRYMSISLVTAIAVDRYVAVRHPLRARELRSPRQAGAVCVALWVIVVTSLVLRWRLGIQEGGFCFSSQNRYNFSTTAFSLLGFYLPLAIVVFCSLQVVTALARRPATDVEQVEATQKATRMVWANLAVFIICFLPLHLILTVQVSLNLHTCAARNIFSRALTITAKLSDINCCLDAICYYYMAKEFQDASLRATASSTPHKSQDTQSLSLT
Method in brief: (§1)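 Rat GPR35 expressed by transfecting a parental CHO β-arrestin-EA line; cells seeded at 20000/well the day before. Compounds (final DMSO ≤1%) were incubated 90 min, followed by detection reagent and a luminescence read after 60 min.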

[3] = molecular target: T2, G-protein coupled receptor 35 (Homo sapiens, UniProt Q9HC97); assay: Agonist activity at human GPR35 expressed in CHO cells assessed as induction of beta-arrestin recruitment after 90 mins by beta-galactosidase reporter gene assay; assay type: cell-based
T2 sequence (Q9HC97 whole entry, the tested form may be a part): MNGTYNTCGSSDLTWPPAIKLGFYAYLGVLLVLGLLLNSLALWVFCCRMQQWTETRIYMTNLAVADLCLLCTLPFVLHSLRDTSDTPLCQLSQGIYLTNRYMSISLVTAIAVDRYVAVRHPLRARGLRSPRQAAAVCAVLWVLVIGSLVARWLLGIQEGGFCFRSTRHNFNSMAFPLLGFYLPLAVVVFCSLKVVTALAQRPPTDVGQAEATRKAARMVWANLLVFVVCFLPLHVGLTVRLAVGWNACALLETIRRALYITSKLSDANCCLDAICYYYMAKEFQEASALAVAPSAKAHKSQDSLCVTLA
Method in brief: (§2)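 PathHunter enzyme-fragment complementation in CHO cells stably expressing β-arrestin-EA and tagged human GPR35, seeded at 20000 cells/well the day before. DMSO dilutions were further diluted 1:10 (final DMSO ≤1%). Cells were incubated 90 min, then detection reagent was added and luminescence read after 60 min.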

[4] = molecular target: G-protein coupled receptor 35 (Mus musculus) (UniProt Q9ES90); assay: Agonist activity at mouse GPR35 expressed in CHO cells assessed as induction of beta-arrestin recruitment at 10 uM after 90 mins by beta-galactosidase reporter gene assay; assay type: cell-based
Chain of G-protein coupled receptor 35 (Mus musculus) (Q9ES90 whole entry): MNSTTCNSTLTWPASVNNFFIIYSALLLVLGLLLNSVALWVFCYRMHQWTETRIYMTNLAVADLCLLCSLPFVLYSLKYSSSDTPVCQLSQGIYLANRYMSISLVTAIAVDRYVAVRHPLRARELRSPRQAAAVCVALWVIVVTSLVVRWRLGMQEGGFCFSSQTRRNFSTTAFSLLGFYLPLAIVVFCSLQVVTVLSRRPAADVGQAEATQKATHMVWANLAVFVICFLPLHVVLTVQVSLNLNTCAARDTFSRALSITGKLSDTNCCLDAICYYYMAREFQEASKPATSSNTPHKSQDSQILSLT
Method in brief: (§3)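 Mouse GPR35 introduced by transfection into a CHO β-arrestin-EA line; 20000 cells/well plated the day prior. After 90 min of compound exposure (final DMSO ≤1%), detection reagent was added and luminescence read after 60 min.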

[5] = Stability of the compound in aceronitrile/water at pH 3.5 at 1.2 mM after 90 mins by LC-MS analysis in presence of acetic acid and ammonium acetate; assay type: physicochemical; settings: buffer, pH 3.5, 1.5 h, 1200 µM
Method in brief: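 Compound prepared at 1.20 mM in 1:1 acetonitrile/water adjusted to pH 3.5, containing acetic acid (300 mM) and ammonium acetate (2 mM); sample then analysed by LC-MS.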

Homo sapiens = species: Homo sapiens; assay: Selectivity ratio of IC50 for human GPR55 to EC50 for human GPR35
[6] = Stability of the compound in aceronitrile/water at pH 8 at 1.2 mM after 2 to 4 days by LC-MS analysis in presence of ammonia and ammonium acetate; assay type: physicochemical; settings: buffer, pH 8, 1200 µM
Method in brief: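 Solution of compound at 1.20 mM in 1:1 acetonitrile/water at pH 8.0, containing ammonia ([…]) and ammonium acetate (2 mM); sample then analysed by LC-MS.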

[7] = molecular target: T2, G-protein coupled receptor 35; assay: Agonist activity at human GPR35b expressed in CHO cells assessed as induction of beta-arrestin recruitment after 90 mins by beta-galactosidase reporter gene assay; assay type: cell-based
Method in brief: (§4)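 CHO β-arrestin-EA parental line transfected with human GPR35b, seeded at 20000 cells/well the day before. Compounds in DMSO were diluted 1:10 in medium or PBS (final DMSO ≤1%). After 90 min of incubation, detection reagent was added and luminescence measured 60 min later. Screening was at 10 µM.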

[8] = molecular target: T2, G-protein coupled receptor 35; assay: Agonist activity at human GPR35 expressed in CHO cells assessed as induction of beta-arrestin recruitment at 10 uM after 90 mins by beta-galactosidase reporter gene assay relative to zaprinast; assay type: cell-based; method in brief: as §2
[9] = molecular target: T1, G-protein coupled receptor 55; assay: Antagonist activity at human GPR55 expressed in CHO cells assessed as inhibition of lysophosphotidylinositol-induced beta-arrestin recruitment preincubated for 30 mins followed by lysophosphotidylinositol induction by beta-galactosidase reporter gene assay; assay type: functional, cell-based
Method in brief: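 Human GPR55 PathHunter CHO cells were preincubated 30 min with compound, then stimulated with LPI (final 1 µM). After 90 min, detection reagent was added and luminescence read 60 min later. Screening was at 10 µM; full concentration-inhibition curves were run for selected compounds to give IC50.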

[10] = molecular target: G protein-coupled receptor GPR35 (Rattus norvegicus) (UniProt Q33BM1); assay: Agonist activity at rat GPR35 expressed in CHO cells assessed as induction of beta-arrestin recruitment at 10 uM after 90 mins by beta-galactosidase reporter gene assay relative to zaprinast; assay type: cell-based; method in brief: as §1
Chain of G protein-coupled receptor GPR35 (Rattus norvegicus) (Q33BM1 as listed by the source): as the sequence (Q33BM1 whole entry) above

[11] = Stability of the compound in aceronitrile/water at pH 5.5 at 1.2 mM after 4 hrs by LC-MS analysis; assay type: physicochemical; settings: buffer, pH 5.5, 4 h, 1200 µM
Method in brief: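 Compound dissolved at 1.20 mM in 1:1 acetonitrile/water at pH 5.5 with no added acid, base or salt; sample then analysed by LC-MS.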

[12] = molecular target: T2, G-protein coupled receptor 35; assay: Agonist activity at human GPR35b expressed in CHO cells assessed as induction of beta-arrestin recruitment at 10 uM after 90 mins by beta-galactosidase reporter gene assay relative to zaprinast; assay type: cell-based; method in brief: as §4
[13] = Inhibition of chloride channel (unknown origin); set-up: species or system Homo sapiens
[14] = molecular target: G-protein coupled receptor 35 (Mus musculus, UniProt Q9ES90); assay: Agonist activity at mouse GPR35 expressed in CHO cells assessed as induction of beta-arrestin recruitment after 90 mins by beta-galactosidase reporter gene assay; assay type: cell-based; method in brief: as §3
Chain of G-protein coupled receptor 35 (Mus musculus, UniProt Q9ES90) (Q9ES90 whole entry): as the sequence (Q9ES90 whole entry) above

[15] = molecular target: G-protein coupled receptor 35 (Mus musculus) (UniProt Q9ES90); assay: Agonist activity at mouse GPR35 expressed in CHO cells assessed as induction of beta-arrestin recruitment at 10 uM after 90 mins by beta-galactosidase reporter gene assay relative to zaprinast; assay type: cell-based; method in brief: as §3
[16] = Inhibition of PDE (unknown origin); set-up: species or system Homo sapiens
[17] = molecular target: Glutamate [NMDA] receptor; assay: Inhibition of NMDA receptor (unknown origin); set-up: species or system Homo sapiens
[18] = molecular target: Neuronal acetylcholine receptor subunit alpha-7 (Homo sapiens, UniProt P36544); assay: Inhibition of alpha7 nAChR (unknown origin)
Chain of Neuronal acetylcholine receptor subunit alpha-7 (P36544 whole entry): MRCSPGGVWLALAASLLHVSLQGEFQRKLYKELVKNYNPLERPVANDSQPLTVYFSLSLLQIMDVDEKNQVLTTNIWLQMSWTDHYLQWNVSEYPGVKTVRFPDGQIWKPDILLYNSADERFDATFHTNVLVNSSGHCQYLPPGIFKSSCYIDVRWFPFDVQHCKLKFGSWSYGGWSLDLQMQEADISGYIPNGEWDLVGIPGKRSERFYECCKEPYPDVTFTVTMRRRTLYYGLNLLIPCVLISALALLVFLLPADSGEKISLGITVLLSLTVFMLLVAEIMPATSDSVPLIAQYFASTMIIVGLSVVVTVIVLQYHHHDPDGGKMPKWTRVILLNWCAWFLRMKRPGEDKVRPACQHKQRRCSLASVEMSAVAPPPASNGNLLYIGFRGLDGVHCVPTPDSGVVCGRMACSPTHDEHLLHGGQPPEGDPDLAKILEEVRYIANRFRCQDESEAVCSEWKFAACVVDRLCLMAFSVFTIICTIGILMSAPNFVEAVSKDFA

[19] = molecular target: T3, Aryl hydrocarbon receptor (Homo sapiens, UniProt P35869); assay: Activation of AHR (unknown origin)
T3 sequence (P35869 whole entry): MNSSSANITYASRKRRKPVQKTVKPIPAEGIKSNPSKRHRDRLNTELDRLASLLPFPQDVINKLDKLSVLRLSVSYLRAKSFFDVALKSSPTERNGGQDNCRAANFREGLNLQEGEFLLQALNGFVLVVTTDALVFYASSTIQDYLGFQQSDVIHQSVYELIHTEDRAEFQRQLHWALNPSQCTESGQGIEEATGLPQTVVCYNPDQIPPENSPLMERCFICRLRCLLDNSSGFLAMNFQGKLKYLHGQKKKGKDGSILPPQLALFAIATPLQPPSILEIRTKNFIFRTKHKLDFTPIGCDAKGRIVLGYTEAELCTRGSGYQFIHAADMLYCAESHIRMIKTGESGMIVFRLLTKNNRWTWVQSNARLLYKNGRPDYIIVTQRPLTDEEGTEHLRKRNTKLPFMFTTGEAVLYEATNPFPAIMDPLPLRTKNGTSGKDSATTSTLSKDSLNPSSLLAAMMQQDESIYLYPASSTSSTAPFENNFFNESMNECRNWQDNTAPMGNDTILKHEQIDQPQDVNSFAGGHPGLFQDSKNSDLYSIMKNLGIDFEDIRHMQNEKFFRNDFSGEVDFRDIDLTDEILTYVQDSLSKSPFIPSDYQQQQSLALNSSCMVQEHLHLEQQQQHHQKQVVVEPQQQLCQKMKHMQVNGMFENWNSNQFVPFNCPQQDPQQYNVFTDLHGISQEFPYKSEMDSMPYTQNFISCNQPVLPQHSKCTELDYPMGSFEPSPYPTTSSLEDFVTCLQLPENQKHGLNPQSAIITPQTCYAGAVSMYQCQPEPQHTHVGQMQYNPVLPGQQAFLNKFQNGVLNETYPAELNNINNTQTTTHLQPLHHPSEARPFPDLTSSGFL

[20] = molecular target: GABA-A receptor; agonist GABA site; assay: Inhibition of GABAA receptor (unknown origin); assay type: protein-complex assay, Homo sapiens
[21] = Inhibition of AMPA receptor (unknown origin); set-up: species or system Homo sapiens

SMILES: COc1ccc(C(=O)Nc2cc(Br)cc3c(=O)cc(C(=O)O)oc23)cc1
Activity [1]: 0% | EC50 [2]: 1.4 µM | EC50 [3]: 0.0121 µM | Activity [4]: 36% | Stability [5]: Stable | Ratio IC50/EC50 (Homo sapiens): > 1700 | Stability [6]: Stable | EC50 [7]: 0.0221 µM | Emax [8]: 121% | IC50 [9]: 21.7 µM | Emax [10]: 88% | Stability [11]: Stable | Emax [12]: 136%

EC50 [2]: 0.986 µM | IC50 [13]: 5 µM | EC50 [3]: 1.26 µM | Emax [8]: 119% | Emax [10]: 104% | EC50 [14]: 4.84 µM | Emax [15]: 102% | Ki [16]: 0.0008 µM
SMILES: O=C(O)c1cc(=O)c2c(OCC(O)COc3cccc4oc(C(=O)O)cc(=O)c34)cccc2o1 [CROMOLYN SODIUM]

IC50 [17]: 15 µM | EC50 [2]: 66 µM | EC50 [3]: 217 µM | IC50 [18]: 7 µM | EC50 [19]: 0.3 µM | IC50 [20]: 2900 µM | IC50 [21]: 10 µM
SMILES: O=C(O)c1cc(=O)c2ccccc2[nH]1 [TRANSTORINE]
